Source: ChEMBL document CHEMBL2040734, “Benzothiazoles: search for anticancer agents” (2012)

Columns and labels:
Format in all cases: functional
NCI-H522 [1] = test: Cytotoxicity against human NCI-H522 cells assessed as cell growth at 100 uM after 48 hrs by sulforhodamine B assay; conditions: NCI-H522, 48 h, read-out: Activity
OVCAR-4 = test: Growth inhibition of human OVCAR4 cells after 48 hrs by sulforhodamine B assay; conditions: OVCAR-4, 48 h
Summary of the method: (§1)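 Adherent NCI-60 lines were grown in RPMI 1640 with 5% FBS and 2 mM L-glutamine, plated at 5000–40,000 cells/well and preincubated 24 h. They were then exposed to five concentrations (0.01–100 µM, from a DMSO stock) for 48 h at 37 °C, 5% CO2. Cells were fixed with cold TCA (10% final, 60 min, 4 °C) and stained with 0.4% SRB. Dye was solubilized in 10 mM Tris base and A515 read. GI50 was derived from time-zero, control and treated absorbances.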

DU-145 = test: Cytotoxicity against human DU145 cells assessed as cell growth at 1 uM after 48 hrs by sulforhodamine B assay; conditions: DU-145, 48 h, read-out: Activity
Summary of the method: (§2)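 NCI-60 five-dose screen. Cells were grown in RPMI 1640 with 5% FBS and 2 mM L-glutamine and preincubated 24 h. Compound (DMSO stock) was tested at 0.01, 0.1, 1, 10 and 100 µM for 48 h at 37 °C. Cells were fixed in situ with cold TCA (final 10%) and stained with 0.4% SRB. A515 was read, and percent growth was calculated against time-zero and control plates.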

LOX IMVI = test: Cytotoxicity against human LOXIMVI cells assessed as cell growth at 10 '-5 M after 48 hrs by sulforhodamine B assay; conditions: read-out: Activity
KM12 [2] = test: Cytotoxicity against human KM12 cells assessed as cell growth at 10 uM after 48 hrs by sulforhodamine B assay; conditions: KM12, 48 h, read-out: Activity
NCI-H522 [3] = test: Growth inhibition of human NCI-H522 cells after 48 hrs by sulforhodamine B assay; conditions: NCI-H522, 48 h; summary of the method: as §1
NCI/ADR-RES [4] = test: Cytotoxicity against human NCI/ADR-RES cells assessed as cell growth at 1 uM after 48 hrs by sulforhodamine B assay; conditions: read-out: Activity
RXF 393 = test: Cytotoxicity against human RXF393 cells assessed as cell growth at 1 uM after 48 hrs by sulforhodamine B assay; conditions: RXF 393, 48 h, read-out: Activity
SN12C = test: Cytotoxicity against human SN12C cells assessed as cell growth at 0.01 uM after 48 hrs by sulforhodamine B assay; conditions: read-out: Activity
OVCAR-3 = test: Cytotoxicity against human OVCAR3 cells assessed as cell growth at 100 uM after 48 hrs by sulforhodamine B assay; conditions: OVCAR-3, 48 h, read-out: Activity
HT-29 [5] = test: Cytotoxicity against human HT-29 cells assessed as cell growth at 10 '-5 M after 48 hrs by sulforhodamine B assay; conditions: HT-29, 48 h, read-out: Activity
Summary of the method: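 Primary one-dose screen across the NCI 60-line panel at 10 µM. Cells were grown in RPMI 1640 with 5% FBS and 2 mM L-glutamine and held 24 h before drug. Drug was diluted from a DMSO concentrate. Exposure was 48 h at 37 °C, 5% CO2. Cells were fixed with TCA and stained with SRB, with absorbance read at 515 nm. Percent growth was calculated against time-zero and untreated control.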

NCI-H23 = test: Cytotoxicity against human NCI-H23 cells assessed as cell growth at 10 '-5 M after 48 hrs by sulforhodamine B assay; conditions: NCI-H23, 48 h, read-out: Activity
HCC 2998 = test: Cytotoxicity against human HCC2998 cells assessed as cell growth at 100 uM after 48 hrs by sulforhodamine B assay; conditions: HCC 2998, 48 h, read-out: Activity
Summary of the method: (§3)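 Five-dose NCI panel run at 0.01, 0.1, 1, 10 and 100 µM. Cells were in RPMI 1640 with 5% FBS and 2 mM L-glutamine, seeded at 5000–40,000 cells/well and pre-incubated 24 h. Drug was diluted from a DMSO stock into medium with 50 µg/ml gentamicin. Exposure was 48 h at 37 °C, 5% CO2. Cells were fixed with cold TCA and stained with 0.4% SRB, read at 515 nm. Percent growth came from time-zero, control and test absorbances.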

[6] = Cytotoxicity against human Hs 578T cells assessed as cell growth at 100 uM after 48 hrs by sulforhodamine B assay; conditions: read-out: Activity
SK-MEL-2 = test: Cytotoxicity against human SK-MEL-2 cells assessed as cell growth at 0.1 uM after 48 hrs by sulforhodamine B assay; conditions: SK-MEL-2, 48 h, read-out: Activity
NCI/ADR-RES [7] = test: Cytotoxicity against human NCI/ADR-RES cells assessed as cell growth at 0.01 uM after 48 hrs by sulforhodamine B assay; conditions: read-out: Activity
Malme-3M [8] = test: Cytotoxicity against human MALME-3M cells assessed as cell growth at 10 uM after 48 hrs by sulforhodamine B assay; conditions: read-out: Activity
COLO 205 = test: Cytotoxicity against human COLO205 cells assessed as cell growth at 0.01 uM after 48 hrs by sulforhodamine B assay; conditions: COLO 205, 48 h, read-out: Activity; summary of the method: as §2
M14 = test: Cytotoxicity against human M14 cells assessed as cell growth at 100 uM after 48 hrs by sulforhodamine B assay; conditions: M14, 48 h, read-out: Activity
786-0 = test: Cytotoxicity against human 786-0 cells assessed as cell growth at 100 uM after 48 hrs by sulforhodamine B assay; conditions: 786-0, 48 h, read-out: Activity; summary of the method: as §2
SW-620 = test: Growth inhibition of human SW620 cells after 48 hrs by sulforhodamine B assay; conditions: SW-620, 48 h; for CC50: read-out: LC50 (the source's name); summary of the method: as §1
HT-29 [9] = test: Cytotoxicity against human HT-29 cells assessed as cell growth at 0.1 uM after 48 hrs by sulforhodamine B assay; conditions: HT-29, 48 h, read-out: Activity; summary of the method: as §3
MDA-MB-468 = test: Cytotoxicity against human MDA-MB-468 cells assessed as cell growth at 0.1 uM after 48 hrs by sulforhodamine B assay; conditions: MDA-MB-468, 48 h, read-out: Activity
SF-268 = test: Cytotoxicity against human SF268 cells assessed as cell growth at 10 '-5 M after 48 hrs by sulforhodamine B assay; conditions: SF-268, 48 h, read-out: Activity
KM12 [10] = test: Growth inhibition of human KM12 cells after 48 hrs by sulforhodamine B assay; conditions: KM12, 48 h; for CC50: read-out: LC50 (the source's name); summary of the method: as §1
Malme-3M [11] = test: Growth inhibition of human MALME-3M cells after 48 hrs by sulforhodamine B assay; conditions: for CC50: read-out: LC50 (the source's name); summary of the method: as §1
ACHN = test: Growth inhibition of human ACHN cells after 48 hrs by sulforhodamine B assay; conditions: for CC50: read-out: LC50 (the source's name)
Summary of the method: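 Cells were in RPMI 1640 with 5% FBS and pre-incubated 24 h. Read-out was TCA fixation, SRB staining and absorbance at 515 nm. GI50 was the concentration where [(Ti−Tz)/(C−Tz)]×100 = 50, taken from log concentration vs % growth curves. It is given as ">" the top concentration when not reached.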

Cc1ccc2nc(Nc3c(C)cccc3C)sc2c1
growth at 100 µM (NCI-H522 [1]): 34% | GI50 (OVCAR-4): > 100 µM | LC50 (OVCAR-4): > 100 µM | TGI (OVCAR-4): > 100 µM | growth at 1 µM (DU-145): 94% | growth at 10 µM (LOX IMVI): 24.7% | growth at 10 µM (KM12 [2]): 30% | GI50 (NCI-H522 [3]): 0.552 µM | TGI (NCI-H522 [3]): > 100 µM | CC50 (NCI-H522 [3]; read-out: LC50 (the source's name)): > 100 µM | growth at 1 µM (NCI/ADR-RES [4]): 40% | growth at 1 µM (RXF 393): 52% | growth at 0.01 µM (SN12C): 88% | growth at 100 µM (OVCAR-3): 66% | growth at 10 µM (HT-29 [5]): 9.15% | growth at 10 µM (NCI-H23): 57.5% | growth at 100 µM (HCC 2998): 62% | growth at 100 µM [6]: 27% | growth at 0.1 µM (SK-MEL-2): 99% | growth at 0.01 µM (NCI/ADR-RES [7]): 98% | growth at 10 µM (Malme-3M [8]): 45% | growth at 0.01 µM (COLO 205): 107% | growth at 100 µM (M14): 53% | growth at 100 µM (786-0): 60% | GI50 (SW-620): 0.949 µM | TGI (SW-620): > 100 µM | CC50 (SW-620): > 100 µM | growth at 0.1 µM (HT-29 [9]): 92% | growth at 0.1 µM (MDA-MB-468): 82% | growth at 10 µM (SF-268): 61% | GI50 (KM12 [10]): 1.55 µM | TGI (KM12 [10]): > 100 µM | CC50 (KM12 [10]): > 100 µM | TGI (Malme-3M [11]): > 100 µM | CC50 (Malme-3M [11]): > 100 µM | GI50 (ACHN): 76.6 µM | TGI (ACHN): > 100 µM | CC50 (ACHN): > 100 µM

Clc1cccc(Cl)c1Nc1nc2cccc(Cl)c2s1
growth at 100 µM (NCI-H522 [1]): -49% | GI50 (OVCAR-4): 0.708 µM | LC50 (OVCAR-4): 5.05 µM | TGI (OVCAR-4): 2.14 µM | growth at 1 µM (DU-145): 75% | growth at 10 µM (LOX IMVI): -88.3% | growth at 10 µM (KM12 [2]): -96% | GI50 (NCI-H522 [3]): 1.02 µM | TGI (NCI-H522 [3]): 2.61 µM | growth at 1 µM (NCI/ADR-RES [4]): 36% | growth at 1 µM (RXF 393): 45% | growth at 0.01 µM (SN12C): 91% | growth at 100 µM (OVCAR-3): -76% | growth at 10 µM (HT-29 [5]): -67.6% | growth at 10 µM (NCI-H23): -10.5% | growth at 100 µM (HCC 2998): -64% | growth at 100 µM [6]: -17% | growth at 0.1 µM (SK-MEL-2): 88% | growth at 0.01 µM (NCI/ADR-RES [7]): 99% | growth at 10 µM (Malme-3M [8]): -84% | growth at 0.01 µM (COLO 205): 105% | growth at 100 µM (M14): -56% | growth at 100 µM (786-0): -90% | GI50 (SW-620): 1.32 µM | TGI (SW-620): 2.78 µM | CC50 (SW-620): 5.86 µM | growth at 0.1 µM (HT-29 [9]): 96% | growth at 0.1 µM (MDA-MB-468): 81% | growth at 10 µM (SF-268): -33.9% | GI50 (KM12 [10]): 1.2 µM | TGI (KM12 [10]): 2.48 µM | CC50 (KM12 [10]): 5.15 µM | GI50 (Malme-3M [11]): 1.03 µM | TGI (Malme-3M [11]): 2.4 µM | CC50 (Malme-3M [11]): 5.6 µM | GI50 (ACHN): 1.15 µM | TGI (ACHN): 2.38 µM | CC50 (ACHN): 4.92 µM
